Results as given in ChEMBL document CHEMBL2151038, “Synthesis, characterization and biological evaluation of some novel 2,4-thiazolidinediones as potential cytotoxic, antimicrobial and antihyperglycemic agents” (Bioorg Med Chem Lett, 2012).
Converted amounts (≈) assume the structure as drawn.

Key:
Rattus norvegicus [1] = assay: Antihyperglycemic activity in streptozotocin-induced type 2 diabetic Wistar albino rat assessed as reduction in plasma glucose level at 30 mg/kg, po by glucometer; type: functional
Procedure, shortened: (§1)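 Wistar albino rats of either sex, 150–200 g, fasted 16 h. Diabetes induced by nicotinamide 150 mg/kg, then STZ 65 mg/kg in citrate buffer pH 4.5. Glucose confirmed after 48 h. Groups of six. Oral dosing as 0.25% sodium CMC suspension at 10, 30 or 50 mg/kg. Rosiglitazone was the reference. Retro-orbital plasma glucose measured by glucometer before dosing and at 1, 2, 4, 6, 8, 12 and 24 h. Results as mean ± SEM, compared by ANOVA, t-test and Dunnett's test.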

Rattus norvegicus [2] = assay: Antihyperglycemic activity in streptozotocin-induced type 2 diabetic Wistar albino rat assessed as reduction in plasma glucose level at 50 mg/kg, po by glucometer; type: functional; procedure, shortened: as §1
Rattus norvegicus [3] = assay: Antihyperglycemic activity in streptozotocin-induced type 2 diabetic Wistar albino rat assessed as reduction in plasma glucose level at 10 mg/kg, po by glucometer; type: functional; procedure, shortened: as §1
Aspergillus niger = assay: Antifungal activity against Aspergillus niger NCIM 548 after 48 hrs by NCCLS agar well diffusion method; type: functional; conditions: NCIM 548, 48 h
Procedure, shortened: (§2)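 Spore suspensions in sterile distilled water adjusted to 10⁶ CFU/mL, 0.1 mL spread on potato-dextrose agar. 6 mm wells received 0.1 mL compound in 1% DMSO (final 16–512 µg/mL). Controls: 1% DMSO and ketoconazole (16 µg/mL). Triplicate plates, 48 h at 28 ± 0.2 °C. MIC = lowest concentration completely inhibiting growth.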

Klebsiella pneumoniae = assay: Antibacterial activity against Klebsiella pneumoniae NCIM 5082 after 24 hrs by NCCLS agar well diffusion method; type: functional; conditions: NCIM 5082, 24 h
Procedure, shortened: (§3)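 Nutrient agar seeded with 0.1 mL bacterial suspension (10⁵ CFU/mL in 0.85% saline). 6 mm wells filled with 0.1 mL compound. Plates in triplicate, 37 ± 0.5 °C for 24 h. MIC = lowest concentration giving complete growth inhibition.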

Pseudomonas aeruginosa = assay: Antibacterial activity against Pseudomonas aeruginosa NCIM 2036 after 24 hrs by NCCLS agar well diffusion method; type: functional; conditions: NCIM 2036, 24 h; procedure, shortened: as §3
Micrococcus luteus = assay: Antibacterial activity against Micrococcus luteus NCIM 2155 after 24 hrs by NCCLS agar well diffusion method; type: functional; conditions: NCIM 2155, 24 h; procedure, shortened: as §3
Aspergillus oryzae = assay: Antifungal activity against Aspergillus oryzae NCIM 643 after 48 hrs by NCCLS agar well diffusion method; type: functional; conditions: NCIM 643, 48 h; procedure, shortened: as §2
[4] = Toxicity in mouse assessed as changes in vital functions; type: organism-based; conditions: in vivo
Bacillus pumilus = assay: Antibacterial activity against Bacillus pumilus NCIM 2327 after 24 hrs by NCCLS agar well diffusion method; type: functional; conditions: NCIM 2327, 24 h; procedure, shortened: as §3
Staphylococcus aureus = assay: Antibacterial activity against Staphylococcus aureus NCIM 2079 after 24 hrs by NCCLS agar well diffusion method; type: functional; conditions: NCIM 2079, 24 h; procedure, shortened: as §3
Bacillus subtilis = assay: Antibacterial activity against Bacillus subtilis NCIM 2063 after 24 hrs by NCCLS agar well diffusion method; type: functional; conditions: NCIM 2063, 24 h; procedure, shortened: as §3
Escherichia coli = assay: Antibacterial activity against Escherichia coli NCIM 2065 after 24 hrs by NCCLS agar well diffusion method; type: functional; conditions: NCIM 2065, 24 h; procedure, shortened: as §3
Proteus vulgaris = assay: Antibacterial activity against Proteus vulgaris NCIM 2813 after 24 hrs by NCCLS agar well diffusion method; type: functional; conditions: NCIM 2813, 24 h; procedure, shortened: as §3
Penicillium chrysogenum = assay: Antifungal activity against Penicillium chrysogenum NCIM 738 after 48 hrs by NCCLS agar well diffusion method; type: functional; conditions: NCIM 738, 48 h; procedure, shortened: as §2
Rattus norvegicus [5] = assay: Antihyperglycemic activity in po dosed streptozotocin-induced type 2 diabetic Wistar albino rat assessed as reduction in plasma glucose level by glucometer; type: functional, organism-based; procedure, shortened: as §1
Artemia salina = assay: Cytotoxicity in brine shrimps larvae assessed as mortality after 24 hrs; type: functional; conditions: read-out: ED50 (the source's name)
Procedure, shortened: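 Artemia salina nauplii hatched 38 h under constant aeration in sterile brine (sea salt 38 g/L, pH 8.5 with 1 N NaOH). Ten nauplii per vial were exposed to a range of compound concentrations at 37 °C for 24 h under incandescent light, alongside vehicle-treated controls. Survivors were counted, % lethality was taken from mean survivors versus control, and ED50 came from probit analysis.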

Candida albicans = assay: Antifungal activity against Candida albicans NCIM 3102 after 48 hrs by NCCLS agar well diffusion method; type: functional; conditions: NCIM 3102, 48 h; procedure, shortened: as §2

Compound	Activity (Rattus norvegicus [1]) [mg/dL]	Activity (Rattus norvegicus [2]) [mg/dL]	Activity (Rattus norvegicus [3]) [mg/dL]	MIC (Aspergillus niger) [µg/mL]	MIC (Klebsiella pneumoniae) [µg/mL]	MIC (Pseudomonas aeruginosa) [µg/mL]	MIC (Micrococcus luteus) [µg/mL]	MIC (Aspergillus oryzae) [µg/mL]	MTD [4] [mg/kg]	MIC (Bacillus pumilus) [µg/mL]	MIC (Staphylococcus aureus) [µg/mL]	MIC (Bacillus subtilis) [µg/mL]	MIC (Escherichia coli) [µg/mL]	MIC (Proteus vulgaris) [µg/mL]	MIC (Penicillium chrysogenum) [µg/mL]	Activity (Rattus norvegicus [5])	EC50 (Artemia salina) [µg/mL]	MIC (Candida albicans) [µg/mL]
CN(CCOc1ccc(CC2SC(=O)NC2=O)cc1)c1ccccn1 (centres undefined) [ROSIGLITAZONE]	14.83	12.74	38.57															
O=C1NC(=O)/C(=C/c2ccc(/C=C/C(=O)c3ccc(O)cc3O)cc2)S1	33.72	41.67	26.86	256 (≈ 697 µM)	256 (≈ 697 µM)	256 (≈ 697 µM)	512 (≈ 1390 µM)	256 (≈ 697 µM)	2000	256 (≈ 697 µM)	256 (≈ 697 µM)	256 (≈ 697 µM)	256 (≈ 697 µM)	256 (≈ 697 µM)	256 (≈ 697 µM)	Dose-dependent effect	49.2 (≈ 134 µM)	256 (≈ 697 µM)
O=C1NC(=O)/C(=C/c2ccc(/C=C/C(=O)c3cccc(F)c3)cc2)S1	16.87	20.66	12.08	64 (≈ 181 µM)	32 (≈ 90.6 µM)	32 (≈ 90.6 µM)	64 (≈ 181 µM)	64 (≈ 181 µM)	2000	32 (≈ 90.6 µM)	32 (≈ 90.6 µM)	32 (≈ 90.6 µM)	32 (≈ 90.6 µM)	64 (≈ 181 µM)	64 (≈ 181 µM)	Dose-dependent effect	9.28 (≈ 26.3 µM)	64 (≈ 181 µM)
O=C1NC(=O)/C(=C/c2ccc(/C=C/C(=O)c3ccccn3)cc2)S1	34.68	43.72	22.78	64 (≈ 190 µM)	64 (≈ 190 µM)	128 (≈ 381 µM)	32 (≈ 95.1 µM)	64 (≈ 190 µM)	2000	64 (≈ 190 µM)	64 (≈ 190 µM)	128 (≈ 381 µM)	64 (≈ 190 µM)	64 (≈ 190 µM)	128 (≈ 381 µM)	Dose-dependent effect	30.3 (≈ 90 µM)	64 (≈ 190 µM)
O=C1NC(=O)/C(=C/c2ccc(/C=C/C(=O)c3ccc(F)cc3)cc2)S1	25.67	33.12	22.74	32 (≈ 90.6 µM)	16 (≈ 45.3 µM)	16 (≈ 45.3 µM)	32 (≈ 90.6 µM)	32 (≈ 90.6 µM)	2000	16 (≈ 45.3 µM)	32 (≈ 90.6 µM)	16 (≈ 45.3 µM)	16 (≈ 45.3 µM)	32 (≈ 90.6 µM)	16 (≈ 45.3 µM)	Dose-dependent effect	4.32 (≈ 12.2 µM)	32 (≈ 90.6 µM)
COc1cc([C@@H]2c3cc4c(cc3[C@H](O)[C@H]3COC(=O)[C@H]23)OCO4)cc(OC)c1OC [PODOFILOX]																	3.61 (≈ 8.71 µM)	
O=C1NC(=O)/C(=C/c2ccc(/C=C/C(=O)c3cccc(Cl)c3)cc2)S1	15.42	21.83	11.71	64 (≈ 173 µM)	64 (≈ 173 µM)	32 (≈ 86.5 µM)	64 (≈ 173 µM)	64 (≈ 173 µM)	2000	64 (≈ 173 µM)	64 (≈ 173 µM)	64 (≈ 173 µM)	64 (≈ 173 µM)	32 (≈ 86.5 µM)	64 (≈ 173 µM)	Dose-dependent effect	24.8 (≈ 67.1 µM)	128 (≈ 346 µM)
